Test results from ChEMBL document CHEMBL5678801, “A benzothiophene inhibitor of mitogen-activated protein kinase-activated protein kinase 2 inhibits tumor necrosis factor alpha production and has oral anti-inflammatory efficacy in acute and chronic models of inflammation” (J Pharmacol Exp Ther, 2010).

What was measured:
[1] = AUC in chronic SCW-induced arthritis Lewis rat model plasma at ED50 concentration; type: ADME, cell-free
How it was run: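 Female Lewis rats (125-140 g) received a single i.p. streptococcal cell wall injection. Animals showing the acute phase were pooled, 4-8 per group over three experiments. Dosing was oral gavage b.i.d., days 10-21, in methylcellulose-Tween-20 vehicle. Hind paw volume was read by displacement plethysmometer on day 21, as % inhibition of swelling. Plasma was sampled up to 11 h after the last dose, 3 rats per dose. ED values came from fitted curves.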

[2] = target: T1, MAP kinase-activated protein kinase 5 (Homo sapiens, UniProt Q8IW41); test: Inhibition of recombinant PRAK (unknown origin) expressed in Escherichia coli using KKKALSRQLSVAA as substrate incubated for 1 hr followed by substrate addition in presence of ATP
T1 sequence (Q8IW41 whole entry): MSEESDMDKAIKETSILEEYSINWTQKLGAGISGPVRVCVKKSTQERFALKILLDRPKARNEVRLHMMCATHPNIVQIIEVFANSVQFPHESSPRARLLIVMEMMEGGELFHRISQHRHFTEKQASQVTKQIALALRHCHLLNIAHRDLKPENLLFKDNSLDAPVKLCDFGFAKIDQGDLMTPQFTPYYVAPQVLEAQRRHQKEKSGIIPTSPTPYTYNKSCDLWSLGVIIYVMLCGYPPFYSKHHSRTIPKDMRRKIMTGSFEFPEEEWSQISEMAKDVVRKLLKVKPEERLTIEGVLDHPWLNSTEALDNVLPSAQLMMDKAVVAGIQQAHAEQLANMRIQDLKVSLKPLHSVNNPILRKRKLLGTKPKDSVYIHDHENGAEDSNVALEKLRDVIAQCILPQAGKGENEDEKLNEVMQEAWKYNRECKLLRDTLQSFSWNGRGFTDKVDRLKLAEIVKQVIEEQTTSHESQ
How it was run: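 Recombinant kinase first activated with activated p38α (1:50 molar ratio) and 250 μM ATP for 1 hr at 30°C. Activity measured by 33P-labelled product peptide, separated by ion exchange. MgATP fixed at the Km(app) determined for each enzyme. IC50 values from duplicate experiments.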

[3] = target: Cyclin-dependent kinase 1/cyclin B1 (Homo sapiens, UniProt P06493); test: Inhibition of CDK1/cycB (unknown origin); type: protein-complex assay
How it was run: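 Kinase panel: 200 kinases were first screened at 1 μM inhibitor for percent inhibition. Those above 50% inhibition were then titrated for IC50. MgATP was fixed at the Km(app) determined for each enzyme.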

[4] = Inhibition of MK2 activity in LPS induced human U937 cells preincubated with compound for 1 hr followed by LPS induction and measured after 30 mins by Western blot analysis; type: functional, cell-based; details: u-937
How it was run: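 U937 cells were pretreated with compound for 1 h, then stimulated with LPS 100 ng/ml for 30 min at 37°C. Lysates were run on SDS-PAGE and Western blotted for p-Ser78-HSP27 and total HSP27, detected with fluorescent secondary antibodies and LiCor scanning. The phospho/total ratio was expressed against the LPS-only control. Single experiment repeated three times. 4-parameter fit.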

[5] = Inhibition of IL-1 beta production in LPS induced human PBMC cells preincubated with compound for 1 hr followed by LPS induction and measured after 16 hrs by MSD analysis; type: functional, cell-based
How it was run: (§1)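 Human PBMCs were pretreated with compound for 1 h (<1% DMSO final), then stimulated with LPS 100 ng/ml at 37°C. Cytokines in culture media were read by MSD 4-plex: TNFα at 4 h; IL-1β, IL-6 and IL-8 at 16 h. Data are means ±S.E.M. of two independent experiments in duplicate, three donors. IC50 by 4-parameter nonlinear regression.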

[6] = Inhibition of IL-6 production in LPS induced human PBMC cells preincubated with compound for 1 hr followed by LPS induction and measured after 16 hrs by MSD analysis; type: functional, cell-based; how it was run: as §1
[7] = Inhibition of IL-8 production in LPS induced human Whole blood cell preincubated with compound for 1 hr followed by LPS induction and measured after 16 hrs; type: functional, cell-based
How it was run: (§2)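 Human whole blood was stimulated ex vivo with LPS 100 ng/ml. Plasma cytokines were read by MSD 4-plex: TNFα at 4 h; IL-1β, IL-6 and IL-8 at 16 h. Data are means ±S.E.M. of two independent experiments in duplicate, three donors. IC50 by 4-parameter nonlinear regression.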

[8] = Antiinflammatory activity in human Whole blood cell assessed as inhibition of LPS induced IL-8 production preincubated for 1 hr followed by LPS stimulation and measured after 16 hrs by MSD analysis; type: functional, cell-based; how it was run: as §2
[9] = Clearance in Sprague-Dawley rat plasma at 1 mg/kg measured upto 24 hrs by LC-MS/MS analysis; type: ADME, organism-based
How it was run: (§3)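 Male Sprague-Dawley rats (275-300 g), carotid-catheterized and acclimated overnight. Dosing was i.v. at 1 mpk (n=2) in 70% saline/20% PEG-400/10% ethanol, or oral at 3 mpk (n=3) as a suspension in 0.5% HPMC/Tween. Plasma drug was measured by LC-MS/MS. Cmax and Tmax were read from individual profiles. t½ came from the terminal log-linear slope and AUC by the linear trapezoidal rule. CL = dose/AUC0-∞, Vdss = CL×MRT, F = dose-normalized AUC po/iv.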

[10] = Cmax in Sprague-Dawley rat at 3 mg/kg, po measured upto 24 hrs by […] analysis; type: ADME, organism-based; details: in vivo; how it was run: as §3
[11] = Oral bioavailability in Sprague-Dawley rat at 3 mg/kg measured upto 24 hrs by […] analysis; type: ADME, organism-based; details: in vivo; how it was run: as §3
[12] = Unbound plasma concentration in po dosed LPS-induced Lewis rat model at ED50 concentration measured after 5.5 hrs of initial dose by LC-MS/MS analysis; type: ADME, organism-based; details: in vivo
How it was run: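 Male Lewis rats (225-250 g, 5 per group) were fasted 18 h, then dosed orally at 0.2-60 mg/kg as a suspension in 0.5% methylcellulose/0.025% Tween 20. LPS 1 mg/kg was given i.v. 4 h later. Blood was taken by cardiac puncture 90 min after LPS. Serum TNFα was read by ELISA and drug by LC-MS/MS, three independent experiments. 4-parameter fit. Unbound values were corrected with measured rat plasma protein binding.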

[13] = target: T2, MAP kinase-activated protein kinase 2 (Homo sapiens, UniProt P49137)
[14] = target: T2, MAP kinase-activated protein kinase 2; remark: listed apart in the source

T2 sequence (P49137 whole entry, looked up): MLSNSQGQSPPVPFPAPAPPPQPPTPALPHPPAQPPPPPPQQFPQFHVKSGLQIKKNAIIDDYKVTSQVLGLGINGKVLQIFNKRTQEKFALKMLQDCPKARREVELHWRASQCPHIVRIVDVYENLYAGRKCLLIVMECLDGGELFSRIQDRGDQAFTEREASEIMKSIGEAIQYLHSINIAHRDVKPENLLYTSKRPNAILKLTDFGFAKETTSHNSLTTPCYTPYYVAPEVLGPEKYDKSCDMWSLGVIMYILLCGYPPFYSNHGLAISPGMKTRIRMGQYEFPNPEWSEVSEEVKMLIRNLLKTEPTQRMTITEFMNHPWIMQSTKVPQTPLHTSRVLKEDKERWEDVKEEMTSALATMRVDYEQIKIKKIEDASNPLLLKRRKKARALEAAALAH
Chain of Cyclin-dependent kinase 1/cyclin B1 (P06493 whole entry): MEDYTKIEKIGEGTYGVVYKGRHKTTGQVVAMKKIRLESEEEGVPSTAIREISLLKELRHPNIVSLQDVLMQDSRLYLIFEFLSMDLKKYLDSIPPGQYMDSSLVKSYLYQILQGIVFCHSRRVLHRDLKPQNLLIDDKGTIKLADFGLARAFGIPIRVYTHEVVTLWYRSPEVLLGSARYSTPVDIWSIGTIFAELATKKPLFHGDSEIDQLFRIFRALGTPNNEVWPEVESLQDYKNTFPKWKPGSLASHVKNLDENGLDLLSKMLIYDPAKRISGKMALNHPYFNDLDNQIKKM
Chain of Cyclin-dependent kinase 1/cyclin B1 (P14635 whole entry, further chain): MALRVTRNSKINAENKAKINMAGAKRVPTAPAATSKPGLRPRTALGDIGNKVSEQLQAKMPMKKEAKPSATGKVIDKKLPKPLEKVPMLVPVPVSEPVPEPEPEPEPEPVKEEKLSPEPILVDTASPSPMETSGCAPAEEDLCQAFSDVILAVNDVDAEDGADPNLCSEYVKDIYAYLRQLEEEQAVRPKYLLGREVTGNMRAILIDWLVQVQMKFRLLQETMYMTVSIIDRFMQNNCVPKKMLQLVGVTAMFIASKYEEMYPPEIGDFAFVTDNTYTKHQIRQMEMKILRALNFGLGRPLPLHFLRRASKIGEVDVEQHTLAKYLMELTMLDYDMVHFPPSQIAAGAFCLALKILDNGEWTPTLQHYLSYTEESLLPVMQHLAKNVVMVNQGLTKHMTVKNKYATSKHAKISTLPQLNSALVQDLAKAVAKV

- AUC [1]: 34 µM·h
- IC50 [2]: 5 nM
- IC50 [3]: 354 nM
- IC50 [4]: 201 nM
- IC50 [5]: 2780 nM
- IC50 [6]: 1260 nM
- IC50 [7]: > 25000 nM
- IC50 [8]: > 20000 nM
- clearance [9]: 10.3 mL/min/kg
- Cmax [10]: 660 nM
- bioavailability [11]: 46%
- Cp(f) [12]: 110 nM
- T1/2 [13]: 2.43 min
- fIC50 [14]: 126 nM
Structure (SMILES): Cc1ccc(-c2ccc3c(ccc4sc5c(c43)NC[C@@H](C)NC5=O)n2)cn1
